# Measured values taken from ChEMBL document CHEMBL4014346, “Lead Optimization Generates CYP11B1 Inhibitors of Pyridylmethyl Isoxazole Type with Improved Pharmacological Profile for the Treatment of Cushing's Disease” (J Med Chem, 2017).
# How the values were obtained:
# [1] = Half life in human liver S9 fractions at 1 uM in presence of NADPH/UDPGA by LC-MS/MS analysis; assay type: ADME
# Outline: (§1)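 Samples taken at 0, 5, 15 and 60 min, stopped with cold acetonitrile containing internal standard. Remaining parent measured by LC-MS/MS.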
# [2] = Half life in rat liver S9 fractions at 1 uM in presence of NADPH/UDPGA by LC-MS/MS analysis; assay type: ADME, tissue-based; outline: as §1
# CYP17A1 = biological target: T1, CYP17A1 (Homo sapiens, UniProt P05093); experiment: Inhibition of human CYP17A1 expressed in Escherichia coli membranes at 2 uM using [3H]-progesterone as substrate after 30 mins in presence of NADPH by HPLC analysis relative to control; assay type: ADME, cell membranes; details: Escherichia coli membranes expressing human CYP17A1, probe [3H]-progesterone
# T1 sequence (P05093 whole entry): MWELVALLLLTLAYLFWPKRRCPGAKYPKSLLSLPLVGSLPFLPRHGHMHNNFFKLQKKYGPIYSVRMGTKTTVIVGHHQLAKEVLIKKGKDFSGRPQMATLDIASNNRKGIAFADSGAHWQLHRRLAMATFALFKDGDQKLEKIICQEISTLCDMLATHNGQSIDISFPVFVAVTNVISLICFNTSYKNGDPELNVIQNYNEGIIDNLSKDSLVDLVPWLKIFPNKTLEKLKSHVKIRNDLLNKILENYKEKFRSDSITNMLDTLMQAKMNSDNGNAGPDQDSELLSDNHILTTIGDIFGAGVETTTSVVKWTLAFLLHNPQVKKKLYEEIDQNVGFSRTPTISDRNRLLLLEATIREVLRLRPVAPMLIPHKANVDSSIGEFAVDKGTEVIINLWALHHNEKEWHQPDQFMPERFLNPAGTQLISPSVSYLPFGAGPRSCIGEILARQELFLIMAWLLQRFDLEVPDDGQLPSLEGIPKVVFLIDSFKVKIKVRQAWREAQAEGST
# Outline: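 Human CYP17A1 expressed in E. coli; [³H]-progesterone (25 µM) as substrate with NADPH cofactor; test compounds at 2 µM; abiraterone and ketoconazole as references.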
# CYP1A2 = biological target: T2, CYP1A2 (Homo sapiens, UniProt P05177); experiment: Inhibition of recombinant human CYP1A2 expressed in baculovirus infected insect cell microsomes at 1 uM relative to control; assay type: ADME
# T2 sequence (P05177 whole entry): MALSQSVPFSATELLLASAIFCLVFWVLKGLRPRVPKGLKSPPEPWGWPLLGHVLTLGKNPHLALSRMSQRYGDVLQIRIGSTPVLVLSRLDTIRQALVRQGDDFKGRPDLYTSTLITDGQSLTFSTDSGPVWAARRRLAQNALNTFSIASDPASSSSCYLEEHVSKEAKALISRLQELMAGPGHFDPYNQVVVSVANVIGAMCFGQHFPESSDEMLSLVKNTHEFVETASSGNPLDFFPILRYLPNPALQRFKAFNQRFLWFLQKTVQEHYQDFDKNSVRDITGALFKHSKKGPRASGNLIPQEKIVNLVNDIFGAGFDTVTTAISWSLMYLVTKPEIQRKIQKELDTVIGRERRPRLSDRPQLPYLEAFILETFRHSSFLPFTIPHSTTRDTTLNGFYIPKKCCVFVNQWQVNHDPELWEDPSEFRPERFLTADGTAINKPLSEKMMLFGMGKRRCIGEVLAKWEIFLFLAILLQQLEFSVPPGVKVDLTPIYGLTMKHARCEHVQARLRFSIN
# Outline: (§2)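 Recombinant human CYP1A2, 2B6, 2C9, 2C19, 2D6 and 3A4 in baculovirus-infected insect-cell microsomes, assayed per kit instructions; test compound at 1 µM, percent inhibition.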
# CYP2B6 = biological target: T3, CYP2B6 (Homo sapiens, UniProt P20813); experiment: Inhibition of recombinant human CYP2B6 expressed in baculovirus infected insect cell microsomes at 1 uM relative to control; assay type: ADME; outline: as §2
# T3 sequence (P20813 whole entry): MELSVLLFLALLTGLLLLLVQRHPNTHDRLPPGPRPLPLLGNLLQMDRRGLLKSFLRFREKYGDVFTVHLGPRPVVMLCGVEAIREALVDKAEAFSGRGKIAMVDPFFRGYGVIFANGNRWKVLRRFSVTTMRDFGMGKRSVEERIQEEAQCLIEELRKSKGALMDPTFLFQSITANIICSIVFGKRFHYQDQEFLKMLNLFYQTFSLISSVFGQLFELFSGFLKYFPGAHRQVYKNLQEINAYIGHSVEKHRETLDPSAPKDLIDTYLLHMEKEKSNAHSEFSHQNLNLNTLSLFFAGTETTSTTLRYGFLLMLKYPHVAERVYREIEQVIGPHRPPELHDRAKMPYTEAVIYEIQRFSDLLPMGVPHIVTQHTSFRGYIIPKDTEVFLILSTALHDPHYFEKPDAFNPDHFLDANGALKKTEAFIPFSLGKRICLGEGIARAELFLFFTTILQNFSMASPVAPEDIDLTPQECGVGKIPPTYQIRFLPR
# CYP2C9 = CYP2C9 (Homo sapiens, UniProt P11712); experiment: Inhibition of recombinant human CYP2C9 expressed in baculovirus infected insect cell microsomes at 1 uM relative to control; assay type: ADME; outline: as §2
# CYP2C19 = CYP2C19 (Homo sapiens, UniProt P33261); experiment: Inhibition of recombinant human CYP2C19 expressed in baculovirus infected insect cell microsomes at 1 uM relative to control; assay type: ADME; outline: as §2
# Salmonella typhimurium [3] = experiment: Mutagenicity in Salmonella typhimurium TA98 up to 100 uM by Ames 2 assay; assay type: toxicity; details: salmonella enterica subsp. enterica serovar typhimurium
# Outline: (§3)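 AMES II kit with Salmonella typhimurium TA98 and TA7001–TA7006, run with or without rat liver S9 fraction according to the kit instructions.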
# Salmonella typhimurium [4] = experiment: Mutagenicity in Salmonella typhimurium TA7001/7002/7003/7004/7005/7006 up to 100 uM by Ames 2 assay; assay type: toxicity; details: salmonella enterica subsp. enterica serovar typhimurium; outline: as §3
# Salmonella typhimurium [5] = experiment: Mutagenicity in Salmonella typhimurium TA7001/7002/7003/7004/7005/7006 up to 100 uM in presence of rat liver S9 fraction by Ames 2 assay; assay type: toxicity; details: salmonella enterica subsp. enterica serovar typhimurium; outline: as §3
# [6] = Aqueous solubility of the compound in 2% DMSO up to 24 hrs; assay type: physicochemical
# [7] = Plasma concentration in Sprague-Dawley rat at 100 mg/kg, po administered as single dose after 1 hr by HPLC-MS/MS analysis; assay type: ADME, organism-based
# Outline: (§4)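 One female Sprague-Dawley rat dosed orally with a suspension in 0.5% porcine gelatin/5% mannitol in water, under 2% isoflurane. Tail-vein blood in citrate; plasma precipitated with acetonitrile containing diphenhydramine internal standard and quantified by HPLC-MS/MS.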
# [8] = Plasma concentration in Sprague-Dawley rat at 100 mg/kg, po administered as single dose after 4 hrs by HPLC-MS/MS analysis; assay type: ADME, organism-based; outline: as §4
# [9] = Volume of distribution at steady state in Sprague-Dawley rat at 5 mg/kg, iv administered as single dose by HPLC-MS/MS analysis; assay type: ADME, organism-based; details: in vivo, read-out: Vdss
# Outline: (§5)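 Female Sprague-Dawley rats (244–299 g), 2 animals; single iv dose in PEG300/ethanol/water (60/10/30), under 2% isoflurane anesthesia. Tail-vein blood taken into sodium citrate, plasma spun down, precipitated with acetonitrile containing diphenhydramine internal standard, analysed by HPLC-MS/MS with duplicate injections. Mean parameters from noncompartmental analysis.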
# [10] = Clearance in Sprague-Dawley rat at 5 mg/kg, iv administered as single dose by HPLC-MS/MS analysis; assay type: ADME, organism-based; details: in vivo; outline: as §5
# CYP2C19, sequence (P33261 whole entry): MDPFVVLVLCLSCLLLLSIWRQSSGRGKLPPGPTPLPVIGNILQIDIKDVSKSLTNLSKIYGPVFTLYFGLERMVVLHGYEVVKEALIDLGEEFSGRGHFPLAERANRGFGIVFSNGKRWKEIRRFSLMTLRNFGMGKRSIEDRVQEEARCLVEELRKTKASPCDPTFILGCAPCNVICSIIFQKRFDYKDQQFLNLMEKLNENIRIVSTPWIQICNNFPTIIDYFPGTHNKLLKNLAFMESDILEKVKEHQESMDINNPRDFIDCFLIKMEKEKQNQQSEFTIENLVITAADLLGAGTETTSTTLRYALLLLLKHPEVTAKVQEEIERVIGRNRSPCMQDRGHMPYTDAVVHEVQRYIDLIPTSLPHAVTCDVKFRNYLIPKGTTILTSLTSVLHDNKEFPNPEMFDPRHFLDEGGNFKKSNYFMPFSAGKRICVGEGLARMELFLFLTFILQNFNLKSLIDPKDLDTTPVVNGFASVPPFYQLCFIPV
# CYP2C9, sequence (P11712 whole entry): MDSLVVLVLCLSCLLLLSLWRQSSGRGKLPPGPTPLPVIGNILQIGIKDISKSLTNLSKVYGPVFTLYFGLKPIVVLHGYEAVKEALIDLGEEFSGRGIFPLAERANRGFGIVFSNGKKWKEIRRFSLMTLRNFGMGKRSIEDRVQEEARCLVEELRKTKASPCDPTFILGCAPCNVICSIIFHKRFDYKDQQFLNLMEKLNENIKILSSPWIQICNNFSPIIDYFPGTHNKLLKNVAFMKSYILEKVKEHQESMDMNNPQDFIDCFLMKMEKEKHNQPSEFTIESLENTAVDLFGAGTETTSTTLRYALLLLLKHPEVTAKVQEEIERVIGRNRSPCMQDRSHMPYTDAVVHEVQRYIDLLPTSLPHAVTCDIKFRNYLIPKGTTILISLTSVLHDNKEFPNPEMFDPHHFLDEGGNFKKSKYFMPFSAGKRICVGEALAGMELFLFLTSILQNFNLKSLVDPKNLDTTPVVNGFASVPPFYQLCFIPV
SMILES,half-life at 1 µM [1] [h],half-life at 1 µM [2] [h],"inhibition at 0.5 h, 2 µM (CYP17A1) [%]",inhibition at 1 µM (CYP1A2) [%],inhibition at 1 µM (CYP2B6) [%],inhibition at 1 µM (CYP2C9) [%],inhibition at 1 µM (CYP2C19) [%],Activity (Salmonella typhimurium [3]),Activity (Salmonella typhimurium [4]),Activity (Salmonella typhimurium [5]),solubility at 24 h [6] [µM],concentration at 1 h [7] [µM],concentration at 4 h [8] [µM],Vd [9] [L/kg],clearance [10] [mL/min/kg]
Cc1cncc(Cc2cc(-c3ccccc3)no2)c1,2.42,0.5,≤ 9,54,3,28,8,Non-Toxic,Non-Toxic,Non-Toxic,> 200,2.5,0.3,–,–
COc1cncc(Cc2cc(-c3ccccc3)no2)c1,2.08,0.383,≤ 9,23,19,17,17,Non-Toxic,Non-Toxic,Non-Toxic,> 200,19.7,106,3.1,22.6
